Assay results as given in ChEMBL document CHEMBL1149318, “(Z)- and (E)-[2-Fluoro-2-(hydroxymethyl)cyclopropylidene]methylpurines and -pyrimidines, a new class of methylenecyclopropane analogues of nucleosides: synthesis and antiviral activity” (J Med Chem, 2004).

Columns and labels:
[1] = system: Human immunodeficiency virus 1; assay: Inhibition of HIV1 LAI replication in MT2 by CPE assay; type: functional, organism-based; settings: Human immunodeficiency virus 1, LAI
Outline: (§1)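 HIV-1 LAI, 100 TCID50, used to infect MT-2 (2 × 10^3) or MT-4 (3 × 10^4) cells, which are then cultured with test analogue. EC50 read by MTT assay on day 7 (MT-2) or day 5 (MT-4). Assays run in duplicate.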

[2] = Cytotoxicity against Daudi cells; type: cell-based; settings: human
Hepatitis B virus = assay: Inhibition of HBV replication in 2.2.15 cells by DNA hybridization assay; type: functional, organism-based; settings: HepG2 2.2.15
Outline: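 HBV in 2.2.15 cells; viral DNA quantified by DNA hybridization to give EC50.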

[3] = Cytotoxicity against HFF cells by neutral red uptake assay; type: cell-based; settings: human
Outline: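 Human foreskin fibroblast (HFF) cultures, as used for the HCMV assays, exposed to analogues. Cytotoxicity read by neutral red uptake.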

Human alphaherpesvirus 1 [4] = assay: Inhibition of HSV1 in HFF cells by CPE assay; type: functional, organism-based; settings: Human alphaherpesvirus 1, HFF
Outline: (§2)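 Cytopathic effect inhibition assay in HFF culture (HCMV AD169; HSV-1 and HSV-2). Cytotoxicity by neutral red uptake.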

Human alphaherpesvirus 2 = assay: Inhibition of HSV2 in HFF cells by CPE assay; type: functional, organism-based; settings: Human alphaherpesvirus 2, HFF; outline: as §2
[5] = Cytotoxicity against MT2 cells; type: cell-based; settings: human
Outline: (§3)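 Uninfected MT-2 (2 × 10^3 cells) or MT-4 (3 × 10^4 cells) cultured with analogues. Viability read by MTT assay after day 7 (MT-2) or day 5 (MT-4). Run in duplicate.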

CCRF-CEM = assay: Cytotoxicity against CEM cells; type: functional; settings: Homo sapiens
Human betaherpesvirus 5 [6] = assay: Inhibition of HCMV Towne replication in HFF cells by plaque reduction assay; type: functional, organism-based; settings: Human betaherpesvirus 5, Towne
Outline: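 Plaque reduction assay in HFF culture with HCMV Towne strain; cytotoxicity by neutral red uptake.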

[7] = Inhibition of HSV2 in Vero cells by plaque reduction assay; type: cell-based; settings: Chlorocebus sabaeus
Outline: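 Plaque reduction assay in Vero cells with HSV-1 or HSV-2.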

Human betaherpesvirus 5 [8] = assay: Inhibition of HCMV AD169 replication in HFF cells by CPE inhibition assay; type: functional, organism-based; settings: Human betaherpesvirus 5, AD169, HFF; outline: as §2
Human alphaherpesvirus 1 [9] = assay: Inhibition of HSV1 in Vero cells by plaque reduction assay; settings: Human alphaherpesvirus 1, Vero
Human alphaherpesvirus 3 = assay: Inhibition of VZV replication in HFF cells by CPE assay; type: functional, organism-based; settings: Human alphaherpesvirus 3, HFF
[10] = Cytotoxicity against HFF cells by visual cytotoxicity; type: cell-based; settings: human
Outline: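 HFF cultures exposed to analogues. Cytotoxicity scored visually.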

Human gammaherpesvirus 4 [11] = assay: Inhibition of EBV replication in Daudi cells by VCA ELISA; type: functional, organism-based; settings: human gammaherpesvirus 4, Daudi
Outline: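 Viral capsid antigen (VCA) ELISA in Daudi cells; EC50 from capsid antigen signal. Cytotoxicity measured in CEM cells.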

Human alphaherpesvirus 1 [12] = assay: Inhibition of HSV1 replication in BSC1 cells by ELISA; type: functional, organism-based; settings: Human alphaherpesvirus 1, BSC-1
Outline: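 HSV-1 in BSC-1 cells, read by ELISA; cytotoxicity determined in KB cells.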

[13] = Cytotoxicity against HFF cells; type: cell-based; settings: human
[14] = Cytotoxicity against Vero cells; type: cell-based; settings: chlorocebus sabaeus
Human gammaherpesvirus 4 [15] = assay: Inhibition of EBV replication in H1 cells by DNA hybridization assay; type: functional, organism-based; settings: human gammaherpesvirus 4, H1
Outline: (§4)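 EBV DNA hybridization assay in Daudi or H-1 cells; EC50 derived from viral DNA signal. Cytotoxicity for these EBV assays measured in CEM cells.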

Human gammaherpesvirus 4 [16] = assay: Inhibition of EBV replication in Daudi cells by DNA hybridization assay; type: functional, organism-based; settings: human gammaherpesvirus 4, Daudi; outline: as §4
[17] = Cytotoxicity against MT4 cells; type: cell-based; settings: human; outline: as §3
[18] = system: Human immunodeficiency virus 1; assay: Inhibition of HIV1 LAI replication in MT4 by CPE assay; type: functional, organism-based; settings: Human immunodeficiency virus 1, LAI; outline: as §1
[19] = Cytotoxicity against MFF cells; type: cell-based; settings: mouse
Murid betaherpesvirus 1 = assay: Inhibition of MCMV replication in MFF cells by plaque reduction assay; type: functional, organism-based; settings: Murid betaherpesvirus 1, MFF
Outline: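 MCMV in MEF cells by plaque reduction.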

Structure (SMILES)	EC50 [1]	CC50 [2]	EC50 (Hepatitis B virus)	CC50 [3]	EC50 (Human alphaherpesvirus 1 [4])	EC50 (Human alphaherpesvirus 2)	CC50 [5]	CC50 (CCRF-CEM)	EC50 (Human betaherpesvirus 5 [6])	EC50 [7]	EC50 (Human betaherpesvirus 5 [8])	EC50 (Human alphaherpesvirus 1 [9])	EC50 (Human alphaherpesvirus 3)	CC50 [10]	EC50 (Human gammaherpesvirus 4 [11])	EC50 (Human alphaherpesvirus 1 [12])	CC50 [13]	CC50 [14]	EC50 (Human gammaherpesvirus 4 [15])	EC50 (Human gammaherpesvirus 4 [16])	also measured
Nc1nc2c(ncn2/C=C2\CC2(F)CO)c(=O)[nH]1 (stereo unspecified)	> 100 µM	> 199 µM	> 20 µM	> 398 µM	> 80 µM	> 80 µM	> 100 µM	> 100 µM	> 100 µM	> 50 µM	> 79.6 µM	> 50 µM	> 79.6 µM	> 100 µM	< 0.32 µM	90 µM	> 400 µM	> 100 µM	> 20 µM	–	–
Nc1ccn(/C=C2/CC2(F)CO)c(=O)n1 (stereo unspecified)	> 100 µM	> 237 µM	> 20 µM	> 474 µM	> 80 µM	> 80 µM	> 100 µM	> 100 µM	> 100 µM	> 50 µM	> 474 µM	> 50 µM	0.62 µM	> 100 µM	< 0.38 µM	> 100 µM	> 400 µM	> 100 µM	> 20 µM	28.4 µM	–
Nc1ccn(/C=C2\CC2(F)CO)c(=O)n1 (stereo unspecified)	> 100 µM	> 237 µM	> 20 µM	> 474 µM	> 80 µM	> 80 µM	> 100 µM	> 100 µM	> 100 µM	> 50 µM	> 474 µM	> 50 µM	14.7 µM	> 100 µM	0.76 µM	> 100 µM	> 400 µM	> 100 µM	> 20 µM	94.8 µM	–
Nc1ncnc2c1ncn2/C=C1/CC1(F)CO (stereo unspecified)	12 µM	> 213 µM	> 20 µM	> 425 µM	> 80 µM	> 80 µM	> 100 µM	> 100 µM	3.6 µM	> 50 µM	6 µM	> 50 µM	14 µM	> 100 µM	1.45 µM	> 100 µM	> 400 µM	> 100 µM	13.8 µM	–	CC50 [17]: > 100 µM; EC50 [18]: 22 µM; CC50 [19]: > 425 µM; EC50 (Murid betaherpesvirus 1): 69.3 µM
Nc1ncnc2c1ncn2/C=C1\CC1(F)CO (stereo unspecified)	2.3 µM	> 209 µM	15 µM	> 417 µM	> 80 µM	> 80 µM	> 100 µM	> 100 µM	20 µM	> 50 µM	> 16.7 µM	> 50 µM	> 83.4 µM	> 100 µM	–	30 µM	> 400 µM	> 100 µM	–	–	CC50 [17]: > 100 µM; EC50 [18]: 7.6 µM
Cc1cn(/C=C2/CC2(F)CO)c(=O)[nH]c1=O (stereo unspecified)	> 100 µM	> 221 µM	> 20 µM	> 442 µM	> 80 µM	> 80 µM	> 100 µM	> 100 µM	> 100 µM	> 50 µM	> 442 µM	> 50 µM	0.62 µM	> 100 µM	51.7 µM	2.5 µM	> 400 µM	> 100 µM	2.5 µM	4.4 µM	–
Nc1nc2c(ncn2/C=C2/CC2(F)CO)c(=O)[nH]1 (stereo unspecified)	> 100 µM	> 199 µM	> 20 µM	> 398 µM	> 80 µM	> 80 µM	> 100 µM	> 100 µM	> 100 µM	> 50 µM	> 79.6 µM	> 50 µM	> 79.6 µM	> 100 µM	4.8 µM	> 100 µM	> 400 µM	> 100 µM	> 20 µM	–	–
Cc1cn(/C=C2\CC2(F)CO)c(=O)[nH]c1=O (stereo unspecified)	> 100 µM	> 221 µM	> 20 µM	> 442 µM	> 80 µM	> 80 µM	> 100 µM	> 100 µM	> 100 µM	> 50 µM	> 442 µM	> 50 µM	> 442 µM	> 100 µM	> 221 µM	40 µM	> 400 µM	> 100 µM	> 20 µM	–	–
Nc1nc2c(ncn2COCCO)c(=O)[nH]1 [ACYCLOVIR]	–	> 222 µM	–	–	–	–	–	–	–	–	–	–	–	–	–	10 µM	> 444 µM	–	–	5.3 µM	–
Nc1nc2c(ncn2COC(CO)CO)c(=O)[nH]1 [GANCICLOVIR]	–	–	–	> 392 µM	–	–	–	–	2.1 µM	–	2.2 µM	> 50 µM	–	> 100 µM	–	–	–	–	–	–	–
Nc1ccn([C@@H]2CS[C@H](CO)O2)c(=O)n1 [LAMIVUDINE]	–	–	–	–	–	–	–	> 100 µM	–	–	–	–	–	–	–	–	–	–	–	–	–
Cc1cn([C@H]2C[C@H](N=[N+]=[N-])[C@@H](CO)O2)c(=O)[nH]c1=O [ZIDOVUDINE]	0.02 µM	–	–	–	–	–	> 10 µM	–	–	–	–	–	–	–	–	–	–	–	–	–	–
